Laboratory results from ChEMBL document CHEMBL1130079, “Non-peptide RGD surrogates which mimic a Gly-Asp beta-turn: potent antagonists of platelet glycoprotein IIb-IIIa” (J Med Chem, 1997).
pIC50: −log10 of the molar value.

Columns and labels:
[1] = molecular target: Integrin alpha-IIb/beta-3 (Homo sapiens, UniProt P05106+P08514); test: Concentration required to reduce binding of fibrinogen to purified Fibrinogen Receptor by 50% using ELISA; format: protein-complex assay
Summary of the method: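 ELISA of fibrinogen binding to immobilized purified human platelet GPIIb-IIIa; biotinylated fibrinogen detected with alkaline phosphatase-labeled goat antibiotin and p-nitrophenol phosphate substrate; IC50 as inhibition of fibrinogen binding.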

Homo sapiens = species on record: Homo sapiens; test: Ability to block Glycoprotein IIb-IIIa was measured by inhibiting ADP induced human platelet aggregation (5 uM); format: functional

Integrin alpha-IIb/beta-3, sequence (P05106 27-788 limits assumed): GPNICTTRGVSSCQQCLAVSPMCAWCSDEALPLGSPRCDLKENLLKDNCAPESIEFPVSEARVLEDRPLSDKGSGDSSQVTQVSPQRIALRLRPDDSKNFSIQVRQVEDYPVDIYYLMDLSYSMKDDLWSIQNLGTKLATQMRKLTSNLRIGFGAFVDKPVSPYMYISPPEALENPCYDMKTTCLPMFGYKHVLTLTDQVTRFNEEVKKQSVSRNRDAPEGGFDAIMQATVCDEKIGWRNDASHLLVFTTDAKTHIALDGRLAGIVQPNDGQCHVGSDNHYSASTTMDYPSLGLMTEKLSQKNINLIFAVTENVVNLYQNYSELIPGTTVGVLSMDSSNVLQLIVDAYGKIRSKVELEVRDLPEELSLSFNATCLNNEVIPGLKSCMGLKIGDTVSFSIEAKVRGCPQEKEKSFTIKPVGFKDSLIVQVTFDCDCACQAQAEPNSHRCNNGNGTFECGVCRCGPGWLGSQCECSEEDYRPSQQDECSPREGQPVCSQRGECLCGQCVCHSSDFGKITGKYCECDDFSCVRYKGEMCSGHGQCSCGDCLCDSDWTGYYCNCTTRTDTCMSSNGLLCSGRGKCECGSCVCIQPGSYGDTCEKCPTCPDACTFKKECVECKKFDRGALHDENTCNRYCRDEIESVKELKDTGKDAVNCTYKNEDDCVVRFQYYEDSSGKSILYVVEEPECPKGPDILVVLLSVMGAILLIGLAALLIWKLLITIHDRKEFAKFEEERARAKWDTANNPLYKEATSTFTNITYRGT
Integrin alpha-IIb/beta-3, sequence (P08514 32-887 limits assumed): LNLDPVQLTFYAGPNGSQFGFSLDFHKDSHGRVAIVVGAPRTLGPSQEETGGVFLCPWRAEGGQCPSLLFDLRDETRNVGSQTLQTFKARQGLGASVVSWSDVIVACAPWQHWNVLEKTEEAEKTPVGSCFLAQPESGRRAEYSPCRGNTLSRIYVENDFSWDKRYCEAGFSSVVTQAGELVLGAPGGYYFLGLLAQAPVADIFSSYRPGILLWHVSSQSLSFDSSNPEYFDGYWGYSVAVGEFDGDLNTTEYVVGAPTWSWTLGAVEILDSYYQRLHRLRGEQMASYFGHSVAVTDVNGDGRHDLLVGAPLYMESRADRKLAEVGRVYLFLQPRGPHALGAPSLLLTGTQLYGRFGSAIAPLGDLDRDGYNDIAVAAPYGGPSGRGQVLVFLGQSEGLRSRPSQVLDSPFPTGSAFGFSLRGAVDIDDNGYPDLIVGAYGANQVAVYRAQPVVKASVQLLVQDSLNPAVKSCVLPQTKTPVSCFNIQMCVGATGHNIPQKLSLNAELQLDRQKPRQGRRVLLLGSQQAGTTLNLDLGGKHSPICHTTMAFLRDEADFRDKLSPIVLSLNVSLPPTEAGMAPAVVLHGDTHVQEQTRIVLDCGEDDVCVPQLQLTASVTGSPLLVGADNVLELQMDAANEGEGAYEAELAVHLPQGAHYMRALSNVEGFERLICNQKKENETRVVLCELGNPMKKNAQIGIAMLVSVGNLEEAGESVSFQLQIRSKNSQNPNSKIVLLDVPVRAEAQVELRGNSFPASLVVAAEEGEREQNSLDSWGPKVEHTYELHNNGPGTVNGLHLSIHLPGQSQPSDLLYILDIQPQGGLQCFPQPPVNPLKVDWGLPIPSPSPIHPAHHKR
Integrin alpha-IIb/beta-3, sequence (P08514 891-1039 limits assumed): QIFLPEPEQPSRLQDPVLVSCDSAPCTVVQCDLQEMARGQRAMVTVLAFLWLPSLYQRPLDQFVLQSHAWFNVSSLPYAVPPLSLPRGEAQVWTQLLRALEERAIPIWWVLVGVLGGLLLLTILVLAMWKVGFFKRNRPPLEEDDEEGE

| SMILES | pIC50 [1] | pIC50 (Homo sapiens) |
| --- | --- | --- |
| N=C(N)c1ccc(NC(=O)c2ccc3c(c2)CCN(CC(=O)O)C3=O)cc1 | 7.12 | 6.25 |
| N=C(N)c1ccc(COc2ccc3c(c2)C(=O)N(CC(=O)O)CC3)cc1 | 5.40 | – |
| N=C(N)NCCCOc1ccc2c(c1)CCN(CC(=O)O)C2=O | 4.36 | – |
| O=C(O)CN1CCc2cc(OCC3CCNCC3)ccc2C1=O | 4.26 | – |
| N=C(N)NCc1cccc(COc2ccc3c(c2)CCN(CC(=O)O)C3=O)c1 | 4.85 | – |
| N=C(N)c1ccc(C(=O)Nc2ccc3c(c2)CCN(CC(=O)O)C3=O)cc1 | 8.52 | 7.05 |
| O=C(O)CN1CCc2cc(OCCC3CCNCC3)ccc2C1=O | 4.96 | – |
| NCCCOc1ccc2c(c1)CCN(CC(=O)O)C2=O | 4.32 | – |
| N=C(N)NCCCCOc1ccc2c(c1)C(=O)N(CC(=O)O)CC2 | 4.34 | – |
| NCCCCOc1ccc2c(c1)CCN(CC(=O)O)C2=O | 4.74 | – |
| N=C(N)NCc1ccc(COc2ccc3c(c2)CCN(CC(=O)O)C3=O)cc1 | 5.40 | – |
| N=C(N)c1ccc(/C=C\c2ccc3c(c2)CCN(CC(=O)O)C3=O)cc1 | 6.54 | 5.24 |
| N=C(N)NCCCCOc1ccc2c(c1)CCN(CC(=O)O)C2=O | 5.00 | – |
| NCCCCCOc1ccc2c(c1)CCN(CC(=O)O)C2=O | 4.55 | – |
| NCCCCCCOc1ccc2c(c1)CCN(CC(=O)O)C2=O | 4.72 | – |
| N=C(N)c1ccc(COc2ccc3c(c2)CCN(CC(=O)O)C3=O)cc1 | – | 4.52 |
| NCc1ccc(COc2ccc3c(c2)CCN(CC(=O)O)C3=O)cc1 | 4.92 | – |
| N=C(N)NCCCCCCOc1ccc2c(c1)CCN(CC(=O)O)C2=O | 4.92 | – |
| N=C(N)c1ccc(CCOc2ccc3c(c2)CCN(CC(=O)O)C3=O)cc1 | 5.22 | – |
| N=C(N)NCCCOc1ccc2c(c1)C(=O)N(CC(=O)O)CC2 | > 4.00 | – |
| N=C(N)c1ccc(CCc2ccc3c(c2)CCN(CC(=O)O)C3=O)cc1 | – | 5.92 |
| O=C(O)CN1CCc2cc(OCCCCC3CCNCC3)ccc2C1=O | 5.74 | 5.01 |
| O=C(O)CN1CCc2cc(OCCCC3CCNCC3)ccc2C1=O | 5.22 | – |
| N=C(N)c1ccc(/C=C/c2ccc3c(c2)CCN(CC(=O)O)C3=O)cc1 | 7.32 | 6.47 |
| NCc1cccc(COc2ccc3c(c2)CCN(CC(=O)O)C3=O)c1 | 4.11 | – |
| N=C(N)c1ccc(C#Cc2ccc3c(c2)CCN(CC(=O)O)C3=O)cc1 | 7.48 | 6.28 |
